Reference: ChEMBL document CHEMBL3734652, “Pyrrolo[3,4-c]pyridine-1,3(2H)-diones: A Novel Antimycobacterial Class Targeting Mycobacterial Respiration” (J Med Chem, 2015)
Values after ≈ are worked out from the molar mass of the structure shown.

Tests used:
Mus musculus = assay: Ratio of AUC (0 to infinity) in C57/BL6 mouse at 20 mg/kg, po co-administered with amino-benzotriazole to AUC (0 to infinity) in C57/BL6 mouse at 20 mg/kg, po without co-administration of amino-benzotriazole; assay type: ADME, organism-based; details: in vivo
[1] = tested on: Mycobacterium tuberculosis; assay: Antimicrobial activity against GFP expressing recombinant Mycobacterium tuberculosis H37RvMA under GAST/Fe medium assessed as growth inhibition after 14 days by broth microdilution method; assay type: functional; details: 336 h
[2] = tested on: Mycobacterium tuberculosis; assay: Antimicrobial activity against Mycobacterium tuberculosis H37RvMA under GAST/Fe medium assessed as growth inhibition after 14 days by alamar blue assay; assay type: functional; details: 336 h
Outline: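 Broth microdilution in GAST/Fe medium against fully virulent Mtb H37RvMa or its derived strains (cytochrome bd oxidase deletion ΔcydKO; qcrB Ala317Thr point mutant). Plates were incubated 14 days, growth was read by Alamar Blue, and MIC90 was taken as the potency value.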

[3] = Kinetic solubility in FaSSIF at pH 6.5 after 2 hours at 25 degC by shake flask method; assay type: physicochemical; details: read-out: Kinetic_solubility
Vero = assay: Cytotoxicity against African green monkey Vero cells assessed as cell viability by MTT assay; assay type: cell-based; details: Chlorocebus sabaeus
Outline: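 VERO kidney epithelial cells from African green monkey were exposed to compounds at concentrations up to 100 μM, and IC₅₀ was reported.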

[4] = tested on: Mycobacterium tuberculosis; assay: Antimicrobial activity against GFP expressing recombinant Mycobacterium tuberculosis H37RvMA under 7H9 medium assessed as growth inhibition after 14 days by broth microdilution method; assay type: functional; details: 336 h
[5] = tested on: Mycobacterium tuberculosis; assay: Antimicrobial activity against clinical isolates of Mycobacterium tuberculosis SAWC 2371 Haarlem under 7H9 medium assessed as growth inhibition after 14 days by alamar blue assay; assay type: functional; details: 336 h
[6] = tested on: Mycobacterium tuberculosis; assay: Antimicrobial activity against clinical isolates of Mycobacterium tuberculosis SAWC 3385 Cas1/Delhi under 7H9 medium assessed as growth inhibition after 14 days by alamar blue assay; assay type: functional; details: 336 h
[7] = tested on: Mycobacterium tuberculosis; assay: Antimicrobial activity against clinical isolates of Mycobacterium tuberculosis SAWC 3906 Atyp-beijing under 7H9 medium assessed as growth inhibition after 14 days by alamar blue assay; assay type: functional; details: 336 h
[8] = tested on: Mycobacterium tuberculosis; assay: Antimicrobial activity against clinical isolates of Mycobacterium tuberculosis SAWC 3933 LCC under 7H9 medium assessed as growth inhibition after 14 days by alamar blue assay; assay type: functional; details: 336 h
Liver microsome [9] = assay: Intrinsic clearance in human liver microsomes assessed per mg of protein at 0.1 uM by LC-MS/MS method in presence or absence of NADPH; assay type: ADME
Liver microsome [10] = assay: Intrinsic clearance in rat liver microsomes assessed per mg of protein at 0.1 uM by LC-MS/MS method in presence or absence of NADPH; assay type: ADME
[11] = Intrinsic clearance in mouse liver microsomes assessed per mg of protein at 0.1 uM by LC-MS/MS method in presence or absence of NADPH; assay type: ADME
[12] = Metabolic stability in human liver S9 fractions assessed as residual compound at 0.1 uM after 40 mins by LC-MS/MS method in presence or absence of NADPH; assay type: ADME; details: read-out: Stability
[13] = Half life in human plasma at 0.1 uM by LC-MS/MS method; assay type: ADME, cell-free
[14] = Octanol-phosphate buffer partition coefficient, log D of the compound at 100 uM at pH 7.4 after 3 hrs by shake flask method; assay type: physicochemical
[15] = Plasma protein binding in human at 5 uM preincubated for 1 hr by LC-MS/MS method; assay type: ADME, cell-free; details: read-out: PPB (converted)
[16] = Apparent half-life in anesthetized C57/BL6 mouse at 5 mg/kg, iv by LC-MS method; assay type: ADME, organism-based; details: in vivo, read-out: t1/2(app) (converted)
Outline: (§1)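 C57/BL6 mice were given a single dose of 5 mg/kg iv or 20 mg/kg po. Each dose was tested alone and co-dosed with aminobenzotriazole, a nonspecific cytochrome P450 inhibitor. Plasma exposure was followed, and each parameter is the mean of three animals.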

[17] = Apparent half-life in C57/BL6 mouse at 20 mg/kg, po by LC-MS method; assay type: ADME, organism-based; details: in vivo, read-out: t1/2(app) (converted); outline: as §1
[18] = Apparent half-life in anesthetized C57/BL6 mouse at 5 mg/kg, iv co-administered with amino-benzotriazole by LC-MS method; assay type: ADME, organism-based; details: in vivo, read-out: t1/2(app) (converted); outline: as §1
[19] = Apparent half-life in C57/BL6 mouse at 20 mg/kg, po co-administered with amino-benzotriazole by LC-MS method; assay type: ADME, organism-based; details: in vivo, read-out: t1/2(app) (converted); outline: as §1
[20] = Total clearance in anesthetized C57/BL6 mouse at 5 mg/kg, iv by LC-MS method; assay type: ADME, organism-based; details: in vivo; outline: as §1
[21] = Total clearance in anesthetized C57/BL6 mouse at 5 mg/kg, iv co-administered with amino-benzotriazole by LC-MS method; assay type: ADME, organism-based; details: in vivo; outline: as §1
[22] = Volume of distribution in anesthetized C57/BL6 mouse at 5 mg/kg, iv by LC-MS method; assay type: ADME, organism-based; details: in vivo; outline: as §1
[23] = Volume of distribution in anesthetized C57/BL6 mouse at 5 mg/kg, iv co-administered with amino-benzotriazole by LC-MS method; assay type: ADME, organism-based; details: in vivo; outline: as §1
[24] = Cmax in anesthetized C57/BL6 mouse at 5 mg/kg, iv by LC-MS method; assay type: ADME, organism-based; set-up: dose 5 mg/kg, route intravenous; details: in vivo; outline: as §1
[25] = Cmax in C57/BL6 mouse at 20 mg/kg, po by LC-MS method; assay type: ADME, organism-based; set-up: dose 20 mg/kg, route oral; details: in vivo; outline: as §1
[26] = Cmax in anesthetized C57/BL6 mouse at 5 mg/kg, iv co-administered with amino-benzotriazole by LC-MS method; assay type: ADME, organism-based; set-up: dose 5 mg/kg, route intravenous; details: in vivo; outline: as §1
[27] = Cmax in C57/BL6 mouse at 20 mg/kg, po co-administered with amino-benzotriazole by LC-MS method; assay type: ADME, organism-based; set-up: dose 20 mg/kg, route oral; details: in vivo; outline: as §1
[28] = Tmax in anesthetized C57/BL6 mouse at 5 mg/kg, iv by LC-MS method; assay type: ADME, organism-based; details: in vivo; outline: as §1
[29] = Tmax in C57/BL6 mouse at 20 mg/kg, po by LC-MS method; assay type: ADME, organism-based; details: in vivo; outline: as §1
[30] = Tmax in anesthetized C57/BL6 mouse at 5 mg/kg, iv co-administered with amino-benzotriazole by LC-MS method; assay type: ADME, organism-based; details: in vivo; outline: as §1
[31] = Tmax in C57/BL6 mouse at 20 mg/kg, po co-administered with amino-benzotriazole by LC-MS method; assay type: ADME, organism-based; details: in vivo; outline: as §1
[32] = AUC (0 to infinity) in anesthetized C57/BL6 mouse at 5 mg/kg, iv by LC-MS method; assay type: ADME, organism-based; set-up: dose 5 mg/kg, route intravenous, time infinity; details: in vivo; outline: as §1
[33] = AUC (0 to infinity) in C57/BL6 mouse at 20 mg/kg, po by LC-MS method; assay type: ADME, organism-based; set-up: dose 20 mg/kg, route oral, time infinity; details: in vivo; outline: as §1
[34] = AUC (0 to infinity) in anesthetized C57/BL6 mouse at 5 mg/kg, iv co-administered with amino-benzotriazole by LC-MS method; assay type: ADME, organism-based; set-up: dose 5 mg/kg, route intravenous, time infinity; details: in vivo; outline: as §1
[35] = AUC (0 to infinity) in C57/BL6 mouse at 20 mg/kg, po co-administered with amino-benzotriazole by LC-MS method; assay type: ADME, organism-based; set-up: dose 20 mg/kg, route oral, time infinity; details: in vivo; outline: as §1
[36] = Oral bioavailability in C57/BL6 mouse at 20 mg/kg by LC-MS method; assay type: ADME, organism-based; details: in vivo; outline: as §1
[37] = Oral bioavailability in C57/BL6 mouse at 20 mg/kg co-administered with amino-benzotriazole by LC-MS method; assay type: ADME, organism-based; details: in vivo; outline: as §1
[38] = Ratio of Cmax in C57/BL6 mouse at 20 mg/kg, po co-administered with amino-benzotriazole to MIC90 for Mycobacterium tuberculosis H37RvMA in GAST/Fe medium
[39] = Metabolic stability in human liver microsomes assessed as residual compound at 0.1 uM after 30 mins by LC-MS/MS method in presence or absence of NADPH; assay type: ADME; details: read-out: Stability
[40] = Metabolic stability in rat liver microsomes assessed as residual compound at 0.1 uM after 30 mins by LC-MS/MS method in presence or absence of NADPH; assay type: ADME; details: read-out: Stability
[41] = Metabolic stability in mouse liver microsomes assessed as residual compound at 0.1 uM after 30 mins by LC-MS/MS method in presence or absence of NADPH; assay type: ADME; details: read-out: Stability
Liver [42] = assay: Drug metabolism in BALB/c mouse liver microsomes assessed as formation of 7-Amino-2-benzyl-4-methyl-1,3-dioxo-2,3-dihydro-1H-pyrrolo-[3,4-c]pyridine-6-carboxylic Acid at 10 uM after 1 hr by LC-MS analysis; assay type: ADME
Liver [43] = assay: Drug metabolism in BALB/c mouse liver microsomes assessed as formation of 7-Amino-2-benzyl-4-methyl-1,3-dioxo-2,3-dihydro-1H-pyrrolo-[3,4-c]pyridine-6-carboxamide at 10 uM after 1 hr by LC-MS analysis; assay type: ADME
Liver [44] = assay: Drug metabolism in BALB/c mouse liver microsomes assessed as formation of 7-Amino-2-benzyl-N-cyano-4-methyl-1,3-dioxo-2,3-dihydro-1Hpyrrolo[3,4-c]pyridine-6-carboxamide at 10 uM after 1 hr by LC-MS analysis; assay type: ADME
Plasma [45] = assay: Drug metabolism in C57/BL6 mouse plasma assessed as formation of 7-Amino-2-benzyl-4-methyl-1,3-dioxo-2,3-dihydro-1H-pyrrolo-[3,4-c]pyridine-6-carboxylic Acid by LC-MS analysis; assay type: ADME, cell-free
Plasma [46] = assay: Drug metabolism in C57/BL6 mouse plasma assessed as formation of 7-Amino-2-benzyl-4-methyl-1,3-dioxo-2,3-dihydro-1H-pyrrolo-[3,4-c]pyridine-6-carboxamide by LC-MS analysis; assay type: ADME, cell-free
Plasma [47] = assay: Drug metabolism in C57/BL6 mouse plasma assessed as formation of 7-Amino-2-benzyl-N-cyano-4-methyl-1,3-dioxo-2,3-dihydro-1Hpyrrolo[3,4-c]pyridine-6-carboxamide by LC-MS analysis; assay type: ADME, cell-free

With `Cc1noc(-c2nc(C)c3c(c2N)C(=O)N(Cc2cccc(Cl)c2)C3=O)n1` the “Ratio AUC” value (Mus musculus) was 10, the MIC90 [1] was 0.065 µM and the MIC90 [2] was less than 0.156 µM. For the same molecule, the solubility kinetic at 2 h [3] was 72 µM (≈ 27.6 µg/mL), the IC50 (Vero) was greater than 100 µM and the MIC90 [4] was greater than 20 µM. The MIC90 [5] was 0.6 µM (≈ 0.23 µg/mL), the MIC90 [6] was 0.6 µM (≈ 0.23 µg/mL) and the MIC90 [7] was 0.15 µM (≈ 0.0576 µg/mL). For the same molecule, the MIC90 [8] was 0.15 µM (≈ 0.0576 µg/mL), the CLint (Liver microsome [9]) was less than 11.6 µL/min/mg and the CLint (Liver microsome [10]) was less than 11.6 µL/min/mg. The CLint [11] was less than 11.6 µL/min/mg, the remaining at 40 min, 0.1 µM [12] was 97% and the half-life at 0.1 µM [13] was 1.03 h. The logD at 3 h, 100 µM [14] was 3.34, the fraction unbound at 1 h, 5 µM [15] was 0.033 and the half-life [16] was 7.01 h. It also gave a half-life [17] of 2.19 h, a half-life [18] of 7.31 h and a half-life [19] of 3.39 h. It also gave a clearance [20] of 171 mL/min/kg, a clearance [21] of 94.5 mL/min/kg and a Vd [22] of 104 L/kg. It also gave a Vd [23] of 53.1 L/kg, a Cmax [24] of 622 nM and a Cmax [25] of 33 nM. It also gave a Cmax [26] of 1530 nM, a Cmax [27] of 167 nM and a Tmax [28] of 0.17 h. For the same molecule, the Tmax [29] was 1 h, the Tmax [30] was 0.17 h and the Tmax [31] was 0.5 h. The AUC(0-inf) [32] was 1.27 µM·h, the AUC(0-inf) [33] was 0.133 µM·h and the AUC(0-inf) [34] was 2.65 µM·h. It also gave an AUC(0-inf) [35] of 1.33 µM·h, a bioavailability [36] of 2% and a bioavailability [37] of 26%. It also gave a Ratio [38] of 2.

Work on `Cc1noc(-c2nc(C)c3c(c2N)C(=O)N(Cc2ccccc2)C3=O)n1` yielded an MIC90 [2] of 0.625 µM (≈ 0.218 µg/mL), a solubility kinetic at 2 h [3] of less than 5 µM and a remaining at 0.5 h, 0.1 µM [39] of 57%. It also gave a remaining at 0.5 h, 0.1 µM [40] of 100%, a remaining at 0.5 h, 0.1 µM [41] of 98% and an IC50 (Vero) greater than 100 µM. For the same molecule, the Drug metabolism (Liver [42]) was “metabolite_detected”, the Drug metabolism (Liver [43]) was “metabolite_detected” and the Drug metabolism (Liver [44]) was “metabolite_detected”. The Drug metabolism (Plasma [45]) was “metabolite_detected”, the Drug metabolism (Plasma [46]) was “metabolite_detected” and the Drug metabolism (Plasma [47]) was “metabolite_detected”.
